Measured values taken from ChEMBL document CHEMBL4402602, “Discovery of (2R)-N-[3-[2-[(3-Methoxy-1-methyl-pyrazol-4-yl)amino]pyrimidin-4-yl]-1H-indol-7-yl]-2-(4-methylpiperazin-1-yl)propenamide (AZD4205) as a Potent and Selective Janus Kinase 1 Inhibitor” (J Med Chem, 2020).
Converted amounts (≈) assume the structure as drawn. The source made the active and inactive calls. No cut-off for these calls is given here.

Key:
[1] = Solubility of compound in phosphate buffer at pH 7.4 and 37 degree C; format: physicochemical
[2] = Octanol-buffer partition coefficient, log D of the compound at pH 7.4 by shake flask method; format: physicochemical
[3] = AUC in Han Wistar rat at 10 mg/kg, po; format: ADME, organism-based; settings: in vivo
Outline: (§1)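 Male Han Wistar rats. Oral dose 10 mg/kg in 0.1% HPMC. Intravenous dose 5 mg/kg in 40% DMA/40% PEG/20% saline. AUC, observed clearance, Vdss, half-life and oral bioavailability derived from plasma exposure.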

NCI-H1975 [4] = settings: Homo sapiens, 50 mg/kg
Mus musculus [5] = experiment: In vivo inhibition of JAK1 in human NCI-H1975 cells harboring EGFR T790M mutant xenografted in NCr nude mouse assessed as reduction of STAT3 phosphorylation at Y705 residue at 50 mg/kg measured after 8 hrs relative to control; format: functional; settings: NCI-H1975, 8 h
[6] = Bioavailability in Han Wistar rat at 10 mg/kg, po; settings: in vivo
[7] = AUC in Beagle dog at 10 mg/kg, iv; format: ADME, organism-based, Canis lupus familiaris; settings: in vivo
Outline: (§2)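 Male beagle dogs. Oral dose 20 mg/kg in 0.1% HPMC, pH 2. Intravenous dose 10 mg/kg in 20% TEG/D5W. AUC, observed clearance, Vdss, half-life and oral bioavailability derived from plasma exposure.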

Mus musculus [8] = organism: Mus musculus; settings: 50 mg/kg
Homo sapiens = organism: Homo sapiens; experiment: Selectivity index, ratio of IC50 for inhibition of recombinant human N-terminal GST-tagged JAK2 (831 to 1132 residues) expressed in insect cells using 5FAM-labeled GEEPLYWSFPAKKK-NH2 peptide as substrate after 10 mins in presence of 5 mM ATP by caliper mobility shift assay to IC50 for inhibition of …
[9] = Half life in Beagle dog at 20 mg/kg, po; format: ADME, organism-based, Canis lupus familiaris; settings: in vivo; outline: as §2
[10] = Half life in Han Wistar rat at 5 mg/kg, iv; format: ADME, organism-based; settings: in vivo; outline: as §1
[11] = AUC in Han Wistar rat at 5 mg/kg, iv; format: ADME, organism-based; settings: in vivo; outline: as §1
[12] = Clearance in Han Wistar rat at 5 mg/kg, iv; format: ADME, organism-based; settings: in vivo; outline: as §1
[13] = Intrinsic clearance in dog hepatocytes assessed per 10^-6 cells; format: ADME, cell-based, Canis lupus familiaris, Hepatocyte
Outline: (§3)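 Intrinsic clearance measured in fresh hepatocytes from rat, dog and human. Expressed as µL/min per 10⁶ cells.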

[14] = Volume of distribution at steady state in Beagle dog at 10 mg/kg, iv; format: ADME, organism-based, Canis lupus familiaris; settings: in vivo; outline: as §2
[15] = biological target: T1, Tyrosine-protein kinase JAK1 (Homo sapiens, UniProt P23458); experiment: Inhibition of recombinant human N-terminal GST-tagged JAK1 (866 to 1154 residues) expressed in insect cells using FITC-labeled C6-KKHTDDGYMPMSPGVA-NH peptide as substrate after 10 mins in presence of 5 mM ATP by caliper mobility shift assay
T1 sequence (P23458 whole entry, the tested form may be a part): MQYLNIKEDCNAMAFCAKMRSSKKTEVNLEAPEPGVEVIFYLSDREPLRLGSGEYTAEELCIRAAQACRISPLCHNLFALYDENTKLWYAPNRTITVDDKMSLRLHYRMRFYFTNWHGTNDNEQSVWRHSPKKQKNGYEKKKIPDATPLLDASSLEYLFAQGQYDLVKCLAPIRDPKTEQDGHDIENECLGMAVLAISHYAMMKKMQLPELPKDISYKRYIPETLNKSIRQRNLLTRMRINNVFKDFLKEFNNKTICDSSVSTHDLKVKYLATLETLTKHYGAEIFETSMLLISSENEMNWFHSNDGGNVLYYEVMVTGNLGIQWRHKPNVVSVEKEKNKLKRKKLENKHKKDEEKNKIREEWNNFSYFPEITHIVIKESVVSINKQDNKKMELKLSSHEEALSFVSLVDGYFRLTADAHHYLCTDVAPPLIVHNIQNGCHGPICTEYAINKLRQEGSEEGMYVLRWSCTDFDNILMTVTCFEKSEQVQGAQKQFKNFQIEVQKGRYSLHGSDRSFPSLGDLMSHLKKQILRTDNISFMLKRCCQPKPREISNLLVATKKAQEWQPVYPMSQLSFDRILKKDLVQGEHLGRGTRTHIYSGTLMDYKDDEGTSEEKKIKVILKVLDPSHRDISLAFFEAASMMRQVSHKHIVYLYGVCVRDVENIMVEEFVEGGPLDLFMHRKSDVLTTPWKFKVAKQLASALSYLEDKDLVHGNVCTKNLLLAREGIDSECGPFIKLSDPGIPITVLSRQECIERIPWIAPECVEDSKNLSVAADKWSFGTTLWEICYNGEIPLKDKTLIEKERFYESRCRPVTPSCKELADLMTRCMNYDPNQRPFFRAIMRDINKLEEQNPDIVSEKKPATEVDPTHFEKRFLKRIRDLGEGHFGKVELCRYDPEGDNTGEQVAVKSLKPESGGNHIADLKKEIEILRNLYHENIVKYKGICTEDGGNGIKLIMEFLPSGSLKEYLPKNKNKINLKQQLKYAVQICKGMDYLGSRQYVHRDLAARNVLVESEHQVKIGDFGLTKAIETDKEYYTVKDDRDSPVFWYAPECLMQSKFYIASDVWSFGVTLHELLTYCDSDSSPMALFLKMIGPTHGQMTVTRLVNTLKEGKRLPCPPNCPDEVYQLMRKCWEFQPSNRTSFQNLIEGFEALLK

[16] = Solubility of compound at pH 6.5; format: physicochemical; settings: buffer
[17] = Half life in Beagle dog at 10 mg/kg, iv; format: ADME, organism-based, Canis lupus familiaris; settings: in vivo; outline: as §2
[18] = biological target: Cytochrome P450 (isoform not stated) (Homo sapiens, UniProt P04798+P05177+P05181+P08684+P10632+P10635+P11509+P11712+P13584+P20813+P20815+P20853+P24462+P24903+P33260+P33261+P51589+P78329+P98187+Q02928+Q08477+Q16678+Q16696+Q5TCH4+Q6VVX0+Q7Z449+Q8TAV3+Q96SQ9+Q9HB55); experiment: Inhibition of human Cytochrome P450; format: ADME, protein assay
Outline: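 Inhibition tested against […] at up to 30 µM. IC50 reported.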

[19] = biological target: Non-receptor tyrosine-protein kinase TYK2 (Homo sapiens, UniProt P29597); experiment: Inhibition of TYK2 (unknown origin)
Outline: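 JAK family biochemical kinase assay run at 5 mM ATP. IC50 values are geometric means of at least two independent experiments, SEM within 0.2 log units.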

[20] = biological target: T1, Tyrosine-protein kinase JAK1; experiment: Inhibition of JAK1 in human NCI-H1975 cells assessed as decrease in STAT3 phosphorylation measured after 1 hr by ELISA; format: cell-based
Outline: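 Cellular mode-of-action assay in NCI-H1975 cells measuring inhibition of STAT3 phosphorylation. IC50 values are geometric means of at least two independent experiments.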

[21] = Apparent permeability across apical to basolateral membrane in human Caco2 cells; format: ADME, cell-based; settings: Caco-2
Outline: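 Caco-2 monolayer permeability measured in both directions, apical to basolateral and basolateral to apical. Papp reported for the A-to-B direction.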

[22] = biological target: Tyrosine-protein kinase JAK2 (Homo sapiens, UniProt O60674); experiment: Inhibition of recombinant human N-terminal GST-tagged JAK2 (831 to 1132 residues) expressed in insect cells using 5FAM-labeled GEEPLYWSFPAKKK-NH2 peptide as substrate after 10 mins in presence of 5 mM ATP by caliper mobility shift assay
Chain of Tyrosine-protein kinase JAK2 (O60674 whole entry, the tested form may be a part): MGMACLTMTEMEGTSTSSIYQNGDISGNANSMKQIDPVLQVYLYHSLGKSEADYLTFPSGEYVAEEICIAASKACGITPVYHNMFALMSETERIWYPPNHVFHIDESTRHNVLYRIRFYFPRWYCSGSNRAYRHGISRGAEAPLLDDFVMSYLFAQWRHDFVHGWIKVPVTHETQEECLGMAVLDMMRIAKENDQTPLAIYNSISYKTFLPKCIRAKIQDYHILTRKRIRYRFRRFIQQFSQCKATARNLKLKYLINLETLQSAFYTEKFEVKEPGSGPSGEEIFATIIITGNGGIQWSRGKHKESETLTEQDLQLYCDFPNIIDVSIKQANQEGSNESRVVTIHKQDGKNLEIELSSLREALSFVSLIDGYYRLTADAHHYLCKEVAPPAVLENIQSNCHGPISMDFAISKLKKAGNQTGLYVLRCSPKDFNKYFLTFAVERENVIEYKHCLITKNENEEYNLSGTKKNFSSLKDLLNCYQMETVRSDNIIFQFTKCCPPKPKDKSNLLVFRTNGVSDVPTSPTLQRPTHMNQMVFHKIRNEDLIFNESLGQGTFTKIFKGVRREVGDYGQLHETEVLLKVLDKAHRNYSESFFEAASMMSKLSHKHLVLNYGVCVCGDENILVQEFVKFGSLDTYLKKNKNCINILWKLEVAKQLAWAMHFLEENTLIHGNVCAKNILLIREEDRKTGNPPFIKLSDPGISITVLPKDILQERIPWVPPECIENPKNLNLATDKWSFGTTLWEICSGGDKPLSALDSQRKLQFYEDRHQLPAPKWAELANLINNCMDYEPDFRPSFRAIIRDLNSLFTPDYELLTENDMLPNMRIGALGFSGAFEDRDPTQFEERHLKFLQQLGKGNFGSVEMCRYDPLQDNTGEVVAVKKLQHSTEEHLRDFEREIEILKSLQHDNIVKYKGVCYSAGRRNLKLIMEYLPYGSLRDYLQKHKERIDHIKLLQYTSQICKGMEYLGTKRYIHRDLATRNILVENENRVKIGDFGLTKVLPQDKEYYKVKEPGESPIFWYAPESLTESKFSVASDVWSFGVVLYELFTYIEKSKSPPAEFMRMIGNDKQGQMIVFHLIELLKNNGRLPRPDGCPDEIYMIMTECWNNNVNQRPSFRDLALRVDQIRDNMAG

Mus musculus [23] = organism: Mus musculus; settings: 50 mg/kg; remark: listed apart in the source
[24] = Volume of distribution at steady state in Han Wistar rat at 5 mg/kg, iv; format: ADME, organism-based; settings: in vivo, read-out: Vdss; outline: as §1
[25] = Half life in Han Wistar rat at 10 mg/kg, po; format: ADME, organism-based; settings: in vivo; outline: as §1
[26] = Efflux ratio of apparent permeability across basolateral to apical membrane over apical to basolateral membrane in human Caco2 cells; format: ADME, cell-based; settings: Caco-2
Outline: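 Caco-2 monolayer permeability measured in both directions, apical to basolateral and basolateral to apical. Efflux ratio is the B to A Papp divided by the A to B Papp.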

[27] = Toxicity in NCr nude mouse xenografted with human NCI-H1975 cells harboring EGFR T790M mutant assessed as effect on body weight at 50 mg/kg, po bid administered for 18 days post 10 days of implantation; format: organism-based; settings: in vivo
Outline: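 Female NCr nude mice implanted subcutaneously with NCI-H1975 cells. Ten days after implantation, mice were randomized into groups of 6 to 8 (average tumor volume 189 mm³, range 152 to 250 mm³). They were dosed orally, as single agent or combination, at 50 mpk BID for 18 days. Vehicle was 20% captisol, with vehicle-treated controls.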

NCI-H1975 [28] = experiment: Antitumor activity against human NCI-H1975 cells harboring EGFR T790M mutant xenografted in NCr nude mouse assessed as tumor growth inhibition at 50 mg/kg, po bid administered for 18 days post 10 days of implantation; format: functional, organism-based
Outline: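 NCI-H1975 cells implanted subcutaneously in female NCr nude mice. Ten days later, mice with tumours averaging 189 mm³ (range 152–250) were randomized into groups of 6–8.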

[29] = Toxicity in NCr nude mouse xenografted with human NCI-H1975 cells harboring EGFR T790M mutant assessed as effect on body weight at 50 mg/kg, po bid administered for 18 days post 10 days of implantation in combination with osimertinib at 2.5 mg/kg, po qd; format: organism-based; settings: in vivo
[30] = AUC in Beagle dog at 20 mg/kg, po; format: ADME, organism-based, Canis lupus familiaris; settings: in vivo; outline: as §2
[31] = biological target: Vascular endothelial growth factor receptor 3 (Homo sapiens) (UniProt P35916); experiment: Inhibition of recombinant human N-terminal GST-tagged FLT4 (800 to end residues) expressed in baculovirus infected Sf21 cells at 1 uM relative to control
Chain of Vascular endothelial growth factor receptor 3 (Homo sapiens) (P35916 whole entry): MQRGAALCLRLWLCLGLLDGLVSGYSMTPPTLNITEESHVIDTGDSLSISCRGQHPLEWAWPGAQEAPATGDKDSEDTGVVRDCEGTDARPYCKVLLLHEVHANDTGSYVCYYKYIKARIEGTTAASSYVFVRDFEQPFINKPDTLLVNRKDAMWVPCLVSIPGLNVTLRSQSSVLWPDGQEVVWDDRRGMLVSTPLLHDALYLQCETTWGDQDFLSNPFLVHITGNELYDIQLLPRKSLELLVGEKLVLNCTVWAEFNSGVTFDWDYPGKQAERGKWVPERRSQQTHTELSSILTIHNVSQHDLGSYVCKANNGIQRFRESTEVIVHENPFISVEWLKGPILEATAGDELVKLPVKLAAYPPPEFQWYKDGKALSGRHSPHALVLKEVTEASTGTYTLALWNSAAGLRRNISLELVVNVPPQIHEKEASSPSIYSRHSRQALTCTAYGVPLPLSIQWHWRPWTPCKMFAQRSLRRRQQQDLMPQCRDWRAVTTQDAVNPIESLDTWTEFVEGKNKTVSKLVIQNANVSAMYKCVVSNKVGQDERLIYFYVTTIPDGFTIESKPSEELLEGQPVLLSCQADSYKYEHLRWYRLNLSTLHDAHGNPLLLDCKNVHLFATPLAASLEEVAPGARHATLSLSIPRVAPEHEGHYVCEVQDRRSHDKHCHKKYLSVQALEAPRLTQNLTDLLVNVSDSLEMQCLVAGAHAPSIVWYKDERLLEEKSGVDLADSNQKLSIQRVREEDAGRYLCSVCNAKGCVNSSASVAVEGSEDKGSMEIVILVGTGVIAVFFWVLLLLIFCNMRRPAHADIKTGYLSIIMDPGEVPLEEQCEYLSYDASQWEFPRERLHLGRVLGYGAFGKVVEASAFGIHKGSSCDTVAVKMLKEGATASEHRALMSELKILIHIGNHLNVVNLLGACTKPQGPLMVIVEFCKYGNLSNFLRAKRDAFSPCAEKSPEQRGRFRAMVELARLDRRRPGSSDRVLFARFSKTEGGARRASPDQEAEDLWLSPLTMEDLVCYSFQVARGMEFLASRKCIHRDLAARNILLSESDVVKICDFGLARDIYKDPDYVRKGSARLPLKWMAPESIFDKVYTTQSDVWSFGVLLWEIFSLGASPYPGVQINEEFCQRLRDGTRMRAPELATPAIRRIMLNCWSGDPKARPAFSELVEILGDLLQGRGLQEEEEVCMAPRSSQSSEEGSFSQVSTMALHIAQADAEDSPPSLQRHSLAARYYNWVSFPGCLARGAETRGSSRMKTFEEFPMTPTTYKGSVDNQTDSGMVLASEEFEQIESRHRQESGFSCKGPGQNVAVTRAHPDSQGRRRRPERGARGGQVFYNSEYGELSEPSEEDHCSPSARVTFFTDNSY
Outline: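 Single-point screen at 1 µM across a panel of 293 kinases. Percent inhibition recorded for each kinase.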

[32] = Intrinsic clearance in rat hepatocytes assessed per 10^-6 cells; format: ADME, cell-based, Hepatocyte; outline: as §3
[33] = Intrinsic clearance in human hepatocytes assessed per 10^-6 cells; format: ADME, cell-based, Hepatocyte; outline: as §3
[34] = biological target: Voltage-gated inwardly rectifying potassium channel KCNH2 (Homo sapiens, UniProt Q12809); experiment: Inhibition of human ERG
Chain of Voltage-gated inwardly rectifying potassium channel KCNH2 (Q12809 whole entry): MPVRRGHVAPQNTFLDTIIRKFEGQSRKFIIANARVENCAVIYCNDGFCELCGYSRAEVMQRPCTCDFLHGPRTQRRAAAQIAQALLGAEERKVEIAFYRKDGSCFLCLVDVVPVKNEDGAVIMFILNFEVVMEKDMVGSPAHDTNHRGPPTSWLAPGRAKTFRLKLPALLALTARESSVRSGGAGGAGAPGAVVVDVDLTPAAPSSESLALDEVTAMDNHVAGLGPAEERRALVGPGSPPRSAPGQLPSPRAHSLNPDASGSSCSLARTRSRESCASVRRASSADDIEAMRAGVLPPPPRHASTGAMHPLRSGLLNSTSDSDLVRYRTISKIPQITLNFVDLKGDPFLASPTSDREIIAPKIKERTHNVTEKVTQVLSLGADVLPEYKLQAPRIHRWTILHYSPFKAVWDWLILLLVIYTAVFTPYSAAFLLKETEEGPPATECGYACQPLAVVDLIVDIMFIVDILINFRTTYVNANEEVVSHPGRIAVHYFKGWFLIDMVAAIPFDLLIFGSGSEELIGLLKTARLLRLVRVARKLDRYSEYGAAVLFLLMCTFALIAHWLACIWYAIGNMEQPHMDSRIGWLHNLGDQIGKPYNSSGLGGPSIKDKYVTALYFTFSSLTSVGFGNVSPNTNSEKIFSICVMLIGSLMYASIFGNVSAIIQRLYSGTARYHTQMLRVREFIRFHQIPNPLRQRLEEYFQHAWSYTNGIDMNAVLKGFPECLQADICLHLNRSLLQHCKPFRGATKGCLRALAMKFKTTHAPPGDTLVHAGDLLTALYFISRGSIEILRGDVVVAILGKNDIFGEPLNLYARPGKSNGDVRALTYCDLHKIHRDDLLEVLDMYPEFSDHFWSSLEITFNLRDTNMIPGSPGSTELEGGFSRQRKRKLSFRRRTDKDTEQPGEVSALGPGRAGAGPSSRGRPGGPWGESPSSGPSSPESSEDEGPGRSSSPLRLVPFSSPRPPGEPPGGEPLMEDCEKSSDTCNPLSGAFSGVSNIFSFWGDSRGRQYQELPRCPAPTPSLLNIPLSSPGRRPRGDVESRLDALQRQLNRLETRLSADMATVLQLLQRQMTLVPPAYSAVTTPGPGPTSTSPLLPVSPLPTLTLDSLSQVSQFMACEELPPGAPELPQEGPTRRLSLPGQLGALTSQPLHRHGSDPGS

[35] = Bioavailability in Beagle dog at 20 mg/kg, po; settings: in vivo

COc1nn(C)cc1Nc1nccc(-c2c[nH]c3c(NC(=O)[C@@H](C)N4CCN(C)CC4)cccc23)n1 [GOLIDOCITINIB]
solubility [1]: 605 µM (≈ 296 µg/mL)
logD [2]: 1.7
AUC [3]: 1.7 µM·h
TGI (NCI-H1975 [4]): Active
inhibition in vivo at 50 mg/kg (Mus musculus [5]): 80%
F [6]: 100%
AUC [7]: 3.1 µM·h
inhibition (Mus musculus [8]): Active
Ratio IC50 (Homo sapiens): > 214
half-life [9]: 9 h
half-life [10]: 6 h
AUC [11]: 1.2 µM·h
clearance [12]: 20 mL/min/kg
CLH [13]: 2 µL/min
Vd [14]: 6.3 L/kg
IC50 [15]: 70 nM
solubility [16]: > 1000 µM
half-life [17]: 9 h
IC50 [18]: > 30000 nM
IC50 [19]: 2800 nM
IC50 [20]: 130 nM
Papp A→B [21]: 7.51 ×10⁻⁶ cm/s
IC50 [22]: > 15000 nM
inhibition (Mus musculus [23]): Active
Vd [24]: 8.7 L/kg
half-life [25]: 7 h
efflux ratio [26]: 2.6
Activity [27]: Non-Toxic
TGI (NCI-H1975 [28]): inactive
Activity [29]: Non-Toxic
AUC [30]: 5.3 µM·h
inhibition [31]: > 75%
CLH [32]: < 1.9 µL/min
CLH [33]: < 1 µL/min
IC50 [34]: > 100000 nM
bioavailability [35]: 71%
